Tests used:
Pseudomonas aeruginosa [1] = experiment: Bactericidal activity against Pseudomonas aeruginosa ATCC 9027 assessed as colony forming unit at 2.5 ug/ml measured at 6 hrs by time kill assay (reference value: 10^8 CFU/ml); format: functional; conditions: dose 2.5 µg/ml
Outline: (§1)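 Overnight Pseudomonas aeruginosa culture adjusted in Mueller–Hinton broth to about 2.5 × 10⁵ CFU/mL. Compound added at 2.5, 5 or 10 µg/mL, then incubated at 37 °C with shaking (580 rpm) for 22 h. Viable colonies counted on plates at 2, 4, 6, 8 and 22 h. Quantification limit 100 CFU/mL; triplicate.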

[2] = Selectivity index, ratio of CC50 for HEK293T cells assessed as reduction in cell viability measured after 24 hrs by MTT assay to MIC for Salmonella enterica ATCC 14028 assessed as bacterial growth inhibition by CLSI protocol based serial microdilution method; format: toxicity; conditions: human, read-out: Selectivity Index
Citrobacter freundii = experiment: Antibacterial activity against Citrobacter freundii ATCC 8090 assessed as concentration required to inhibit visible growth by CLSI protocol based serial microdilution method; format: functional
Pseudomonas aeruginosa [3] = experiment: Bactericidal activity against Pseudomonas aeruginosa ATCC 9027 assessed as colony forming unit at 5 ug/ml measured at 4 hrs by time kill assay (reference value: 1.2 x 10^7 CFU/ml); format: functional; conditions: dose 5 µg/ml; outline: as §1
Enterococcus faecalis = experiment: Antibacterial activity against Enterococcus faecalis ATCC 51299 assessed as bacterial growth inhibition by CLSI protocol based serial microdilution method; format: functional
Pseudomonas aeruginosa [4] = experiment: Bactericidal activity against Pseudomonas aeruginosa ATCC 9027 assessed as reduction in colony forming unit at 2.5 ug/ml measured at 2 hrs by time kill assay relative to control; format: functional; design: scale not given: the % may be the effect or the level left; conditions: dose 2.5 µg/ml; outline: as §1
Staphylococcus aureus [5] = experiment: Bactericidal activity against […] Staphylococcus aureus ATCC 25923 assessed as colony forming unit at 5 ug/ml measured at 6 hrs by time kill assay (reference value: 1.2 x 10^6 CFU/ml); format: functional; conditions: dose 5 µg/ml
Outline: (§2)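 S. aureus overnight culture was adjusted in MHB to ~8 × 10⁵ CFU/mL. Compound was added and the mixture incubated at 37 °C with shaking (580 rpm) for 22 h. Aliquots were plated for colony counts at 2, 4, 6, 8 and 22 h, with a quantification limit of 100 CFU/mL. Runs were done in triplicate.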

Pseudomonas aeruginosa [6] = experiment: Bactericidal activity against Pseudomonas aeruginosa ATCC 9027 assessed as colony forming unit at 5 ug/ml measured at 2 hrs by time kill assay (reference value: 3.6 x 10^5 CFU/ml); format: functional; conditions: dose 5 µg/ml; outline: as §1
Pseudomonas aeruginosa [7] = experiment: Bactericidal activity against Pseudomonas aeruginosa ATCC 9027 assessed as reduction in colony forming unit at 2.5 ug/ml measured at 6 hrs by time kill assay relative to control; format: functional; design: scale not given: the % may be the effect or the level left; conditions: dose 2.5 µg/ml; outline: as §1
Pseudomonas aeruginosa [8] = experiment: Bactericidal activity against Pseudomonas aeruginosa ATCC 9027 assessed as reduction in colony forming unit at 5 ug/ml measured at 8 hrs by time kill assay relative to control; format: functional; design: scale not given: the % may be the effect or the level left; conditions: dose 5 µg/ml; outline: as §1
Pseudomonas aeruginosa [9] = experiment: Antibacterial activity against Pseudomonas aeruginosa ATCC 9027 assessed as bacterial growth inhibition by CLSI protocol based serial microdilution method; format: functional
Escherichia coli [10] = experiment: Antibacterial activity against Escherichia coli ATCC 25922 assessed as concentration required to inhibit visible growth by CLSI protocol based serial microdilution method; format: functional
Staphylococcus aureus [11] = experiment: Antibacterial activity against methicillin-resistant Staphylococcus aureus CEMTC 1733 assessed as bacterial growth inhibition by CLSI protocol based serial microdilution method; format: functional
[12] = Selectivity index, ratio of CC50 for HEK293T cells assessed as reduction in cell viability measured after 24 hrs by MTT assay to MIC for Pseudomonas aeruginosa ATCC 9027 assessed as bacterial growth inhibition by CLSI protocol based serial microdilution method; format: toxicity; conditions: human, read-out: Selectivity Index
[13] = Selectivity index, ratio of CC50 for MDCK cells to EC50 for Influenza A virus (A/Puerto Rico/8/34 (H1N1)) infected in MDCK cells; format: toxicity, cell-based; conditions: dog, read-out: Ratio CC50/EC50
Outline: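 Ratio of CC₅₀ to EC₅₀, both in MDCK cells, with cytotoxicity run in parallel with the antiviral assay. EC₅₀ is the concentration halving virus production (0.3 log₁₀ EID₅₀ titre drop). It was obtained after 1 h compound pre-incubation, infection, 48 h at 37 °C, and hemagglutination read-out with 1% chicken erythrocytes.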

Pseudomonas aeruginosa [14] = experiment: Bactericidal activity against Pseudomonas aeruginosa ATCC 9027 assessed as colony forming unit at 2.5 ug/ml measured at 8 hrs by time kill assay (reference value: 2.7 x 10^8 CFU/ml); format: functional; conditions: dose 2.5 µg/ml; outline: as §1
Pseudomonas aeruginosa [15] = experiment: Bactericidal activity against Pseudomonas aeruginosa ATCC 9027 assessed as reduction in colony forming unit at 5 ug/ml measured at 6 hrs by time kill assay relative to control; format: functional; design: scale not given: the % may be the effect or the level left; conditions: dose 5 µg/ml; outline: as §1
Staphylococcus aureus [16] = experiment: Bactericidal activity against […] Staphylococcus aureus ATCC 25923 assessed as colony forming unit at 5 ug/ml measured at 2 hrs by time kill assay (reference value: 10^6 CFU/ml); format: functional; conditions: dose 5 µg/ml; outline: as §2
Escherichia coli [17] = experiment: Antibacterial activity against Escherichia coli ATCC 25922 assessed as bacterial growth inhibition by CLSI protocol based serial microdilution method; format: functional
Staphylococcus aureus [18] = experiment: Bactericidal activity against […] Staphylococcus aureus ATCC 25923 assessed as colony forming unit at 1.25 ug/ml measured at 22 hrs by time kill assay (reference value: 2.9 x 10^9 CFU/ml); format: functional; conditions: dose 1.25 µg/ml; outline: as §2
Staphylococcus aureus [19] = experiment: Bactericidal activity against […] Staphylococcus aureus ATCC 25923 assessed as colony forming unit at 5 ug/ml measured at 22 hrs by time kill assay (reference value: 2.9 x 10^9 CFU/ml); format: functional; conditions: dose 5 µg/ml; outline: as §2
Pseudomonas aeruginosa [20] = experiment: Bactericidal activity against Pseudomonas aeruginosa ATCC 9027 assessed as reduction in colony forming unit at 2.5 ug/ml measured at 4 hrs by time kill assay relative to control; format: functional; design: scale not given: the % may be the effect or the level left; conditions: dose 2.5 µg/ml; outline: as §1
Staphylococcus aureus [21] = experiment: Bactericidal activity against […] Staphylococcus aureus ATCC 25923 assessed as colony forming unit at 2.5 ug/ml measured at 2 hrs by time kill assay (reference value: 10^6 CFU/ml); format: functional; conditions: dose 2.5 µg/ml; outline: as §2
Staphylococcus aureus [22] = experiment: Antibacterial activity against methicillin-resistant Staphylococcus aureus CEMTC 1850 assessed as concentration required to inhibit visible growth by CLSI protocol based serial microdilution method; format: functional
Pseudomonas aeruginosa [23] = experiment: Bactericidal activity against Pseudomonas aeruginosa ATCC 9027 assessed as reduction in colony forming unit at 2.5 ug/ml measured at 8 hrs by time kill assay relative to control; format: functional; design: scale not given: the % may be the effect or the level left; conditions: dose 2.5 µg/ml; outline: as §1
Candida albicans = experiment: Antifungal activity against Candida albicans CEMTC 34 assessed as concentration required to inhibit visible growth by CLSI protocol based serial microdilution method; format: functional
Outline: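 Candida albicans grown in Sabouraud dextrose broth with two-fold serial compound dilutions from water stocks; final inoculum about 5 × 10⁵ CFU/mL. Incubated at 37 °C with orbital shaking (580 rpm). MIC is the lowest concentration preventing growth, by absorbance at 595 nm. MFC is the lowest concentration with no visible growth. Duplicates in two separate experiments.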

Salmonella typhimurium = experiment: Antibacterial activity against Salmonella enterica ATCC 14028 assessed as concentration required to inhibit visible growth by CLSI protocol based serial microdilution method; format: functional, Salmonella enterica subsp. enterica serovar Typhimurium
Pseudomonas aeruginosa [24] = experiment: Bactericidal activity against Pseudomonas aeruginosa ATCC 9027 assessed as colony forming unit at 5 ug/ml measured at 8 hrs by time kill assay (reference value: 2.7 x 10^8 CFU/ml); format: functional; conditions: dose 5 µg/ml; outline: as §1

SMILES | Activity (Pseudomonas aeruginosa [1]) [CFU/ml] | selectivity ratio at 24 h [2] | MBC (Citrobacter freundii) [µg/mL] | Activity (Pseudomonas aeruginosa [3]) [CFU/ml] | MIC (Enterococcus faecalis) [µg/mL] | Activity (Pseudomonas aeruginosa [4]) | Activity (Staphylococcus aureus [5]) [CFU/ml] | Activity (Pseudomonas aeruginosa [6]) [CFU/ml] | Activity (Pseudomonas aeruginosa [7]) | Activity (Pseudomonas aeruginosa [8]) | MIC (Pseudomonas aeruginosa [9]) [µg/mL] | MBC (Escherichia coli [10]) [µg/mL] | MIC (Staphylococcus aureus [11]) [µg/mL] | selectivity ratio at 24 h [12] | selectivity ratio [13] | Activity (Pseudomonas aeruginosa [14]) [CFU/ml] | Activity (Pseudomonas aeruginosa [15]) | Activity (Staphylococcus aureus [16]) [CFU/ml] | MIC (Escherichia coli [17]) [µg/mL] | Activity (Staphylococcus aureus [18]) [CFU/ml] | further results
CCCCCCCCCCCC[N+]12CC[N+](CCC[N+]34CC[N+](CCCCCCCCCCCC)(CC3)CC4)(CC1)CC2 | <100 | 4 | 3.1 | <100 | 1.6 | >=99.9% | <100 | <100 | >=99.9% | >=99.9% | 1.6 | 3.1 | 1 | 4 | 7 | <100 | >=99.9% | <100 | 1.6 | <100 | Activity (Staphylococcus aureus [19]): <100 CFU/ml; Activity (Pseudomonas aeruginosa [20]): >=99.9%; Activity (Staphylococcus aureus [21]): 330 CFU/ml; MBC (Staphylococcus aureus [22]): 1 µg/mL; Activity (Pseudomonas aeruginosa [23]): >=99.9%; MFC (Candida albicans): 6.3 µg/mL; MBC (Salmonella typhimurium): 3.1 µg/mL; Activity (Pseudomonas aeruginosa [24]): <100 CFU/ml
CCCCCCCCCCCC[N+]12CC[N+](Cc3ccccc3C[N+]34CC[N+](CCCCCCCCCCCC)(CC3)CC4)(CC1)CC2 | <100 | 3 | 1.6 | <100 | 0.8 | >=90% | <100 | 130 | >=99.9% | >=99.9% | 1.6 | 3.1 | 1 | 3 | 2 | 300 | >=99.9% | <100 | 1.6 | <100 | Activity (Staphylococcus aureus [19]): <100 CFU/ml; Activity (Pseudomonas aeruginosa [20]): >=99.9%; Activity (Staphylococcus aureus [21]): 1000 CFU/ml; MBC (Staphylococcus aureus [22]): 1 µg/mL; Activity (Pseudomonas aeruginosa [23]): >=99.9%; MFC (Candida albicans): 6.3 µg/mL; MBC (Salmonella typhimurium): 3.1 µg/mL; Activity (Pseudomonas aeruginosa [24]): <100 CFU/ml

Source: ChEMBL document CHEMBL4715780, “Biological evaluation of tetracationic compounds based on two 1,4-diazabicyclo[2.2.2]octane moieties connected by different linkers” (Bioorg Med Chem, 2016)
